PMI act: activators of human phosphomannose isomerase; P34949; purified human PMI, coupled resazurin fluorescence, 20 min; stronger effect = higher value; 1 = vehicle control, 0 substrate-free wells; activation factor at 20 µM; 190,000 tested, 0.005% active; AID 1214;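 active = activation factor of 2 or more at 20 µM, relative to plate controls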
Target sequence (P34949 whole entry, looked up): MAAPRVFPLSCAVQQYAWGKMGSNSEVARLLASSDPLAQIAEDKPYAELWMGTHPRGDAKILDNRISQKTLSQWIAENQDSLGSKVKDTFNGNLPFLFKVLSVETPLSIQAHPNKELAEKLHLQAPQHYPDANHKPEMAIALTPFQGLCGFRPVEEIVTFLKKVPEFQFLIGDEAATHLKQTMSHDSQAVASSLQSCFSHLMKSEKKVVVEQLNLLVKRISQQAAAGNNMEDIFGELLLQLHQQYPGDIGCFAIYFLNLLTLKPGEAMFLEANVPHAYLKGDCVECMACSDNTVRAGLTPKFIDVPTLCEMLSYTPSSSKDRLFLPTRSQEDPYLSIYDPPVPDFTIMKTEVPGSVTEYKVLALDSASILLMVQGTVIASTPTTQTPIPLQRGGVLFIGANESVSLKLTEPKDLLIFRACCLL
Lmaj promast: reduces viability of Leishmania major promastigotes | AID 1063 | resazurin fluorescence viability | inhibition, % at 10 µM | 200,000 tested, 9% active; in the data active = inhibition above about 50%;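 also: promastigotes grown with compound for 44 hours at 28 °C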
PTEN del growth: growth suppressors of cells with PTEN tumor suppressor deletion. HCT116 PTEN-null viability, CellTiter-Glo, 60 h; stronger effect = lower value. viability, % at 10 µM. 140,000 tested, 1.2% active. AID 827;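 active = viability at or below a set limit, 4 SD under the median of all tested compounds, cut at about 3.7% in these data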;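 also: PTEN knockout HCT116 line with beta catenin targeted HCT116 as companion control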
bCat KO growth: beta-catenin-lacking colon tumor cell growth suppression. viability, % at 10 µM. HCT116 beta-catenin knockout viability, CellTiter-Glo, 60 h; stronger effect = lower value. 140,000 tested, 1.5% active;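 active = viability at or under a set limit, the compound median less 4 SD, cut at about 6% in these data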;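 also: 0% = Hyamine 1622 control at 20 µM and 100% = untreated cell control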
PMI act hi M6P: increases human PMI activity with near-saturating mannose 6-phosphate; P34949; coupled PMI enzyme assay, resazurin fluorescence, 20 min; stronger effect = higher value; 1 = untreated enzyme, 0 = substrate-free blank; activation factor at 20 µM; 190,000 tested, 0.34% active; AID 1216;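 active = activation factor of 2 or more at 20 µM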
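Material: human phosphomannose isomerase with PGI, G6PDH, diaphorase coupling enzymes. Quantity: 15 ng/mL PMI. Medium: HEPES pH 7.4 buffer with MgCl2 and Tween-20. Reagent: Near-saturating mannose-6-phosphate, 1.0 mM. Compound: 20 µM single dose. Times: enzyme reaction with compound 20 min at room temperature. Detection: resorufin fluorescence at Ex 544/Em 590 nm.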
An asterisk follows results filed as active. Sampled rows, rich in hits. Any-hit rate of the full collection: about 9.6%.

For CCN(CC)S(=O)(=O)c1cc(NS(=O)(=O)c2cc(Cl)ccc2Cl)ccc1C the results were PMI act 0.9, Lmaj promast 51*, PTEN del growth 94, bCat KO growth 100 and PMI act hi M6P 0.9.
For O=C(Cc1cc(=O)[nH][nH]1)N/N=C/C=C/c1ccccc1 the results were PMI act 1.1, Lmaj promast 72*, PTEN del growth 77, bCat KO growth 67 and PMI act hi M6P 1.1.
For CC(C)N(CCc1ccncc1)C(=S)Nc1cccc(Cl)c1 the results were PMI act 0.9, Lmaj promast 24 and PMI act hi M6P 0.9.
Screening c1cncc(-c2nc(N3CCOCC3)c3ccccc3n2)c1 returned PMI act 0.9, Lmaj promast 10, PTEN del growth 84, bCat KO growth 84 and PMI act hi M6P 0.9.
For Nc1nc(N2CCCCC2)c(C=O)c(N2CCCCC2)n1 the results were PMI act 1.1, Lmaj promast 8 and PMI act hi M6P 0.7.
Screening NNC(=O)c1ccc(CSc2cccc3cccnc23)cc1 returned PMI act 1, Lmaj promast -12 and PMI act hi M6P 1.
`COc1cccc(Nc2nc(CN3CCOCC3)nc3sc4c(c23)CCCC4)c1` gave PMI act 0.9, Lmaj promast 13, PTEN del growth 70, bCat KO growth 72 and PMI act hi M6P 0.9.
Screening CC(=O)C(N=Nc1ccccc1)(Sc1nnc(-c2ccccc2)n1-c1ccccc1)C(=O)Nc1ccccc1 (stereo not given) returned PMI act 0.8, Lmaj promast 78*, PTEN del growth 69, bCat KO growth 78 and PMI act hi M6P 0.8.
`CC1CCCN(c2nc3ccccc3nc2C(C#N)C(=O)OC2CCCCC2)C1` (stereo not given) gave PMI act 1, Lmaj promast 61*, PTEN del growth 95, bCat KO growth 96 and PMI act hi M6P 1.
`N#C/C(=C\c1ccccc1)c1nc2ncccc2[nH]1` gave PMI act 0.8, Lmaj promast 66*, PTEN del growth 95, bCat KO growth 97 and PMI act hi M6P 0.9.
For Cc1cc(C)n(-c2cc(N3CCN(C(=O)c4cccc(F)c4)CC3)ccc2[N+](=O)[O-])n1 the results were PMI act 1.1, Lmaj promast -1, PTEN del growth 90, bCat KO growth 85 and PMI act hi M6P 1.1.
COc1ccc(C2CC(c3ccccc3OC(C)=O)=NN2C(=O)/C=C/c2ccccc2)cc1 (stereo not given) was read as PMI act 0.9, Lmaj promast 97*, PTEN del growth 72, bCat KO growth 70 and PMI act hi M6P 1.
Screening Cc1cccc(OCC2CCCN(Cc3nc(C4CC4)no3)C2)c1 (stereo not given) returned PMI act 1, Lmaj promast 62* and PMI act hi M6P 1.
Screening COc1ccc(OC)c(Cc2nnc(CCC(=O)NCc3ccc(C)s3)o2)c1 returned Lmaj promast -1.
`CCOc1ccc(NC(=O)Nc2ccc(NC(C)=O)cc2)cc1` gave PMI act 1, Lmaj promast -2 and PMI act hi M6P 1.
`CCCn1c(C)cc(C(=O)COc2ccc(S(=O)(=O)N(CC)CC)cc2[N+](=O)[O-])c1C` gave PMI act 1, Lmaj promast 84*, PTEN del growth 14, bCat KO growth 14 and PMI act hi M6P 1.
Screening COc1ccc(OC)c(NC(=O)CC2SC(=Nc3ccccc3)N(CCc3ccccn3)C2=O)c1 (stereo not given) returned PMI act 0.8, Lmaj promast 55*, PTEN del growth 77, bCat KO growth 88 and PMI act hi M6P 0.8.
CN(C)CCN1CCc2ccccc21 was read as PMI act 0.7, Lmaj promast 78*, PTEN del growth 69, bCat KO growth 66 and PMI act hi M6P 0.9.
CC(C)c1ccc(NC(=O)C(c2ccccc2)N2CC(=O)Nc3ccccc32)cc1 (stereo not given) was read as PMI act 1, Lmaj promast 33, PTEN del growth 60, bCat KO growth 71 and PMI act hi M6P 0.9.
Screening CCOc1ccccc1C(=O)Nc1cc(Cl)ccc1O returned PMI act 0.9, Lmaj promast 79*, PTEN del growth 66, bCat KO growth 57 and PMI act hi M6P 0.9.
Fc1ccc(CSc2ccc3nnc(-c4cccnc4)n3n2)cc1 was read as PMI act 1.2, Lmaj promast 66* and PMI act hi M6P 1.1.
`Cc1cc(OCCCCn2ccnc2)cc(C)c1Cl` gave PMI act 1.1, Lmaj promast 99* and PMI act hi M6P 1.
For O=C(O)c1ccc(NS(=O)(=O)c2ccc(Cl)cc2)cc1 the results were PMI act 1, Lmaj promast -6, PTEN del growth 91, bCat KO growth 88 and PMI act hi M6P 1.1.
Cc1cccc(N2CCN(c3ccc(N4C(=O)CCCC4=O)cc3[N+](=O)[O-])CC2)c1C was read as PMI act 0.8, Lmaj promast 58*, PTEN del growth 82, bCat KO growth 91 and PMI act hi M6P 0.9.
`COc1ccc(OCCCNCCc2ccccc2)cc1` gave PMI act 1, Lmaj promast -11 and PMI act hi M6P 1.
Screening COc1ccc(C2C(C#N)=C(N)N(c3sc4c(c3C#N)CCCC4)C3=C2C(=O)CC(C)(C)C3)cc1 (stereo not given) returned PMI act 0.9, Lmaj promast 83*, PTEN del growth 60, bCat KO growth 62 and PMI act hi M6P 1.
COc1cccc2c1C(=O)C=C(C)C2=O was read as PMI act 1, Lmaj promast 99*, PTEN del growth 2.9*, bCat KO growth 1.8* and PMI act hi M6P 0.5.
COc1ccc(CCN(Cc2nc3ccccc3c(=O)[nH]2)C(=O)C2CC2)cc1 was read as PMI act 1, Lmaj promast -5 and PMI act hi M6P 1.
Screening CN(C)C(=O)C(NC(=O)c1ccccc1)=C(Cl)Cl returned PMI act 1.1, Lmaj promast 2 and PMI act hi M6P 1.1.
For CCNCCOC(c1ccccc1)c1ccccc1 the results were PMI act 1, Lmaj promast 6, PTEN del growth 101, bCat KO growth 93 and PMI act hi M6P 1.
Screening Cc1ccc(-c2nc3cccnc3o2)cc1NC(=O)COc1ccc(C(C)(C)C)cc1 returned PMI act 0.9, Lmaj promast 3, PTEN del growth 58, bCat KO growth 67 and PMI act hi M6P 0.9.
